The values that follow come from ChEMBL document CHEMBL1123764, “Long-acting angiotensin II inhibitors containing hexafluorovaline in position 8” (J Med Chem, 1987).

The species named for assay [1] is Rattus norvegicus. Description: Time course for AII (6 ng) induced pressor response in rats to return to 50% of pretreatment level after a bolus injection of 10 microg. The format is functional, organism-based. The method, boiled down: (§1)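 Female Wistar rats were anesthetized with pentobarbital sodium (30 mg/kg), vagotomized, cannulated in the carotid artery and femoral vein, and given pentolinium tartrate (5 mg/200 g). After a bolus injection of inhibitor, 6 ng AII was injected at 15-min intervals while blood pressure was recorded by transducer. The read-out is the time for the pressor response to recover to 50% of pretreatment.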

Assay [2] is filed under the species Rattus norvegicus. Nature of the assay: Time course for AII (6 ng) induced pressor response in rats to return to 50% of pretreatment level after a bolus injection of 30 microg. The format is functional, organism-based. Put shortly:
as §1

The species entered for assay [3] is Rattus norvegicus. Description: Time course for AII (6 ng) induced pressor response in rats to return to 50% of pretreatment level after a bolus injection of 100 microg. It is filed as functional, organism-based. The method, boiled down:
as §1

The species entered for assay [4] is Rattus norvegicus. Nature of the assay: Time course for AII (6 ng) induced pressor response in rats to return to 50% of pretreatment level after a bolus injection of 1 microg. The format is functional, organism-based. The method, boiled down:
as §1

The species named for assay [5] is Rattus norvegicus. Nature of the assay: Time course for AII (6 ng) induced pressor response in rats to return to 50% of pretreatment level after a bolus injection of 3 microg. It is filed as functional, organism-based. The method, boiled down:
as §1

For assay [6], the species on record is Rattus norvegicus. Description: Time course for AII (6 ng) induced pressor response in rats to return to 50% of pretreatment level after a bolus injection of 50 microg. It is filed as functional, organism-based. The method, boiled down: as §1
For assay [7], the species on record is Rattus norvegicus. Nature of the assay: Time course for AII (6 ng) induced pressor response in rats to return to 50% of pretreatment level after a bolus injection of 5 microg. The format is functional, organism-based. Put shortly: as §1
The species entered for assay [8] is Rattus norvegicus. Nature of the assay: Antagonistic potency determined in rat stomach at 1 ng/mL expressed as dose ratio of AII to produce 25% of control maximal response. The format is functional.
Assay [9] is filed under the species Rattus norvegicus. Nature of the assay: Dose required to produce( 25% maximal response) In vitro agonistic activity against angiotensin II in rat stomach. The format is functional. The method, boiled down: (§2)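 Isolated rabbit aorta or rat stomach strips were used. Agonist activity (%) is the AII dose producing 25% of maximal response divided by the analogue dose producing the same response. Each value comes from 3 experiments.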

The species named for assay [10] is Oryctolagus cuniculus. Description: Dose required to produce(25% maximal response) In vitro agonistic activity against angiotensin II in rabbit aorta. The format is functional. Put shortly: as §2
The species entered for assay [11] is Rattus norvegicus. Nature of the assay: Antagonistic potency determined in rat stomach at 10 ng/mL expressed as dose ratio of AII to produce 25% of control maximal response. It is filed as functional.
Assay [12] is filed under the species Oryctolagus cuniculus. Nature of the assay: Antagonistic potency determined in rabbit aorta at 1 ng/mL expressed as dose ratio of AII to produce 25% of control maximal response. The format is functional.
Assay [13] is filed under the species Oryctolagus cuniculus. Nature of the assay: Antagonistic potency determined in rabbit aorta at 10 ng/mL expressed as dose ratio of AII to produce 25% of control maximal response. It is filed as functional.
Assay [14] is filed under the species Rattus norvegicus. Description: In vitro agonistic activity against angiotensin II was determined to produce 25% maximal response in rat stomach at a dose of 10 ng/mL. It is filed as functional.
The species named for assay [15] is Rattus norvegicus. Description: In vitro agonistic activity against angiotensin II was determined to produce 25% maximal response in rat stomach at a dose of 50 ng/mL. The format is functional.
Assay [16] is filed under the species Oryctolagus cuniculus. Description: In vitro antagonistic activity against angiotensin II was determined to produce 25% maximal response in rabbit aorta at a dose of 50 ng/mL.
The species named for assay [17] is Oryctolagus cuniculus. Nature of the assay: In vitro antagonistic activity against angiotensin II was determined to produce 25% maximal response in rabbit aorta at a dose of 10 ng/mL.
The species entered for assay [18] is Rattus norvegicus. Nature of the assay: Dose required to produce(to produce 25% maximal response) In vitro agonistic activity against angiotensin II in rat stomach. It is filed as functional. Put shortly:
as §2

Assay [19] is filed under the species Oryctolagus cuniculus. Description: Dose required to produce(to produce 25% maximal response) In vitro agonistic activity against angiotensin II in rabbit aorta. It is filed as functional. The method, boiled down:
as §2

For assay [20], the species on record is Rattus norvegicus. Nature of the assay: Antagonism determined in rat stomach against AII. The format is functional. The settings on record: read-out: pA2 (converted).
Assay [21] is filed under the species Oryctolagus cuniculus. Nature of the assay: Antagonism determined in rabbit aorta against AII. It is filed as functional. The settings on record: read-out: pA2 (converted).

Turning to `CNCC(=O)N[C@@H](CCCNC(=N)N)C(=O)N[C@H](C(=O)N[C@@H](Cc1ccc(O)cc1)C(=O)N[C@H](C(=O)N[C@@H](Cc1cnc[nH]1)C(=O)N1CCC[C@H]1C(=O)N[C@@H](C)C(=O)O)C(C)C)C(C)C`, the Recovery time in assay [1] worked out at 11 min; in [2], 13.7 min; in [3] it was 18 min.

Regarding `CNCC(=O)N[C@@H](CCCN=C(N)N)C(=O)N[C@H](C(=O)N[C@@H](Cc1ccc(O)cc1)C(=O)N[C@H](C(=O)N[C@@H](Cc1c[nH]cn1)C(=O)N1CCC[C@H]1C(=O)N[C@@H](C(=O)O)C(C(F)(F)F)C(F)(F)F)C(C)C)C(C)C` [listing 1 of 3 here], the figures for the Recovery time in assay [4], in [1] and in assay [5] were 12.5 min, 60.1 min and 32.3 min, respectively.

For `CNCC(=O)N[C@@H](CCCN=C(N)N)C(=O)N[C@H](C(=O)N[C@@H](Cc1ccc(O)cc1)C(=O)N[C@H](C(=O)N[C@@H](Cc1c[nH]cn1)C(=O)N1CCC[C@H]1C(=O)N[C@H](CC(C)C)C(=O)O)C(C)C)C(C)C`, the Recovery time in assay [6] turned out to be 37.6 min; in [1] it was 23.6 min; in assay [5], 13.5 min; in [2], 34.5 min.

Turning to `CNCC(=O)N[C@@H](CCCN=C(N)N)C(=O)N[C@H](C(=O)N[C@@H](Cc1ccc(O)cc1)C(=O)N[C@H](C(=O)N[C@@H](Cc1c[nH]cn1)C(=O)N1CCC[C@H]1C(=O)N[C@H](C(=O)O)C(C(F)(F)F)C(F)(F)F)C(C)C)C(C)C` [listing 1 of 3 here], the Recovery time in assay [4] amounted to 5.8 min; in [1], 73.6 min; in [5], 19 min; in [7], 40.6 min.

Consider `CNCC(=O)N[C@@H](CCCN=C(N)N)C(=O)N[C@H](C(=O)N[C@@H](Cc1ccc(O)cc1)C(=O)N[C@H](C(=O)N[C@@H](Cc1c[nH]cn1)C(=O)N1CCC[C@H]1C(=O)N[C@H](C(=O)O)C(C(F)(F)F)C(F)(F)F)C(C)C)C(C)C` [listing 2 of 3 here], for which the Potency in assay [8] was 2.2; in [11] it was 51.7; in assay [12] it was 6.1; in assay [13], 294. Moreover, the values for the Activity in [9] and in assay [10] were 0.8% and 1.1%, respectively.

Regarding `CNCC(=O)N[C@@H](CCCN=C(N)N)C(=O)N[C@H](C(=O)N[C@@H](Cc1ccc(O)cc1)C(=O)N[C@H](C(=O)N[C@@H](Cc1c[nH]cn1)C(=O)N1CCC[C@H]1C(=O)N[C@@H](C(=O)O)C(C(F)(F)F)C(F)(F)F)C(C)C)C(C)C` [listing 2 of 3 here], the Potency in [14] is 2; in assay [15], 4.1. Also, the Dose ratio is 42 in assay [16] and 2.1 in [17]. In addition, the values for the Activity in assay [18] and in assay [19] were 0.03% and 0%, respectively.

Regarding H-DRVYVHPF-OH [[Val5] - ANGIOTENSIN II], the Activity in assay [18] and in assay [19] was 100% each time.

Regarding `CNCC(=O)N[C@@H](CCCN=C(N)N)C(=O)N[C@H](C(=O)N[C@@H](Cc1ccc(O)cc1)C(=O)N[C@H](C(=O)N[C@@H](Cc1c[nH]cn1)C(=O)N1CCC[C@H]1C(=O)N[C@@H](CC(C)C)C(=O)O)C(C)C)C(C)C`, the values for the Kb in assay [20] and in assay [21] were 2.51 nM and 1.95 nM, respectively.

`CNCC(=O)N[C@@H](CCCN=C(N)N)C(=O)N[C@H](C(=O)N[C@@H](Cc1ccc(O)cc1)C(=O)N[C@H](C(=O)N[C@@H](Cc1c[nH]cn1)C(=O)N1CCC[C@H]1C(=O)N[C@H](C(=O)O)C(C(F)(F)F)C(F)(F)F)C(C)C)C(C)C` [listing 3 of 3 here]: the Kb is 0.851 nM in assay [20] and 0.832 nM in [21].

Consider `CNCC(=O)N[C@@H](CCCN=C(N)N)C(=O)N[C@H](C(=O)N[C@@H](Cc1ccc(O)cc1)C(=O)N[C@H](C(=O)N[C@@H](Cc1c[nH]cn1)C(=O)N1CCC[C@H]1C(=O)N[C@@H](C(=O)O)C(C(F)(F)F)C(F)(F)F)C(C)C)C(C)C` [listing 3 of 3 here], for which the Kb in assay [20] and in [21] was 7.94 nM each time.
